Source: ChEMBL document CHEMBL4513216, “Probing the Open Global Health Chemical Diversity Library for Multistage-Active Starting Points for Next-Generation Antimalarials” (ACS Infect Dis, 2020)

Experiment: Toxicity liver stage against HepG2, at 10uM
Assay type: cell-based
Parameters: test concentration 10 uM, cell line HepG2-A16-CD81EGFP
Conditions: human, HepG2-A16-CD81EGFP cells; read-out: INHIBITION
Method in brief: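 Uninfected HepG2-A16-CD81EGFP cells, 3 × 10^3 per well, 1536-well, plated on prespotted compound at 10 μM final, parasite-free screening media added to match infected plates; puromycin 10 μM positive, DMSO 0.5% negative; run in parallel with 48 h PbLuc assay at 37 °C, 5% CO2; viability by CellTiter-Glo luminescence, normalized to controls.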

Row | Compound | cytotoxicity at 10 µM
1 | F[C@@H]1CN(Cc2nccs2)C[C@@H]1OCc1nc2cnccc2[nH]1 | 4.15%
2 | Cn1nc(Br)nc1Sc1ccccc1NC(=O)C1CC1 | 3.62%
3 | O=C(NC1CCCCC1)c1cc(Br)cnc1N1CCCCC1 | 2.22%
4 | COc1nn(C)cc1C(=O)N1CCC(c2nnc(C(C)C)o2)CC1 | 13.5%
5 | O=C(NCc1c(F)cccc1F)C1CN(C(=O)c2cnccn2)C1 | -12.2%
6 | CCOC(=O)CNC(=O)C1CN(C(=O)c2cnccn2)C1 | 2.63%
7 | O=C(Cc1cccs1)NCC1(O)CCc2ccccc2C1 (stereo not given) | -10.1%
8 | CCS(=O)(=O)N1CCC2(CCN(CC(=O)N(C)C)C2=O)CC1 | 5.68%
9 | O=C(C1CCN(c2nc3nc[nH]c(=O)c3s2)CC1)N1CCCCC1 | -5.55%
10 | Cc1nn(C)c(=O)c2nn(-c3cccc(Cl)c3)c(C)c12 | 3.79%
11 | CN1[C@H](Cn2cccn2)C[C@@H]2CN(C(=O)Cc3cccs3)CC[C@@H]21 | 9.58%
12 | O=C1CC2(CCCCN2C(=O)c2ccsc2)CN1CC1CC1 (stereo not given) | 2.84%
13 | NC(=O)CN1CCCC(c2ccnc(Nc3ncccn3)c2)C1 (stereo not given) | 10.1%
14 | Cc1cc(C)nc(N2CCC(c3noc(C)n3)CC2)n1 | -9.08%
15 | CC(=O)Nc1nc(C2CN(C(=O)C3CCC3)C2)cs1 | -21.9%
16 | CCC(=O)N1CCC2(CC1)CNC(=O)c1cc(C)ccc1O2 | -20%
17 | Cc1nc(Nc2ncccn2)cc(C2CN(C(=O)c3cccnc3)C2)n1 | 4.42%
18 | O=C(c1cccs1)N1CCc2c(nc(N3CCCCC3)[nH]c2=O)C1 | -14.5%
19 | Cc1ccc(CN2CCCC(c3nn(C)c4nccnc34)C2)s1 (stereo not given) | -10.6%
20 | CC(C)C(=O)N1Cc2ccccc2CC2(CCCN2C)C1 (stereo not given) | 4.51%
21 | COc1cc(Br)c(S(=O)(=O)NC(=O)C(C)OC)cc1OC (stereo not given) | -22.9%
22 | Cc1nc(NC(=O)NCc2cccnc2NCCN(C)C)sc1C | 4.51%

Row | Compound | cytotoxicity at 10 µM
23 | COc1cc(C(=O)O)ccc1OCC(=O)NCCc1ccccc1 | -10.6%
24 | COC(=O)c1sc(C(NC(=O)c2ccccc2)C2CC2)nc1C (stereo not given) | 0.0726%
25 | CCN1CCN(C(=O)c2csnn2)c2ccccc21 | -1.46%
26 | Cc1nn(C)c(C)c1C1COCCN1C(=O)CSC(C)(C)C (stereo not given) | 4.22%
27 | COc1ccc(NC(=O)N2CCC(c3nnc[nH]3)CC2)cc1C | 15.8%
28 | CC(=O)N1CCC(NC(=O)c2cc(Cl)ccc2-n2cnnn2)CC1 | 8.72%
29 | CCN(CC)c1ccc(CNC(=O)c2cnccn2)cn1 | -104%
30 | COCCn1cc(C(=O)N2CCCC2c2noc(C)n2)ccc1=O (stereo not given) | -9.8%
31 | Cc1ccc(NC(C)C(=O)N(C)Cc2cccc(F)c2)cc1C(N)=O (stereo not given) | 11.4%
32 | CCOc1ncccc1CNC(=O)CN1CCCCCC1=O | 2.92%
33 | CC(C)Cc1noc(CN2CCCN(C(=O)c3ccccc3Cl)CC2)n1 | -5.95%
34 | CCc1csc(C2CCCN(C(=O)c3ccc(OC)nc3)C2)n1 (stereo not given) | 4.65%
35 | CN(CC(=O)N(C)C1CCN(CC2CCOC2)CC1)c1ccccc1 (stereo not given) | -9.45%
36 | NC(=O)Cn1cc(NC(=O)NCC2CCN(c3ccccc3)C2)cn1 (stereo not given) | 1.95%
37 | CCCNC(=O)Nc1ccn(CCCOC)n1 | -2.11%
38 | CN(C(=O)CCc1ccsc1)S(C)(=O)=O | 0.347%
39 | COc1ccc(C(C)NC(=O)Nc2nccs2)cc1OC (stereo not given) | 4.37%
40 | Cc1nnc(NC(=O)NC(C)C(=O)NC2CCCC2)s1 (stereo not given) | -0.334%
41 | CC(NC(=O)c1cccnc1N(C)C)c1ccccc1Br (stereo not given) | 17.7%
42 | CCc1nc(CNC(C)(CO)C2CCCCC2)no1 (stereo not given) | -13.1%
43 | CC(=O)N1CCN(C(=O)CNc2cccc(OC(F)F)c2C)CC1 | -11.4%
44 | Cc1cc(S(=O)(=O)NCC[S+](C)[O-])c(F)cc1F (stereo not given) | -4.23%

Row | Compound | cytotoxicity at 10 µM
45 | O=C1CCN(C(=O)CCc2cc(Br)cs2)CCN1 | -2.1%
46 | CCN(Cc1csc(CS(C)(=O)=O)n1)c1cccc(CO)c1 | -10%
47 | CC(Cn1cccn1)NCc1nc(-c2ccc3c(c2)OCO3)no1 (stereo not given) | -12.4%
48 | O=C(Nc1ncn(Cc2cccc(Br)c2)n1)C1CCC1 | 11.4%
49 | CC(NC(=O)Cn1cccnc1=O)c1ccc(C(F)(F)F)cc1 (stereo not given) | 8.2%
50 | c1cnc(N2CCc3onc(CN4CCCC4)c3C2)cn1 | -3.09%
51 | Cc1nnc([C@@]23CCO[C@@H]2CCN(Cc2nccs2)C3)o1 | -104%
52 | Cc1cc(C(=O)N2CCn3c(COCC4CCCC4)cnc3C2C)on1 (stereo not given) | 3.18%
53 | NC(=O)c1cnc2n1CCN(C(=O)c1cccc(Cn3cccn3)c1)C2 | 4.35%
54 | CN(Cc1ccc(-n2cccn2)cc1)Cc1cnc(N(C)C)nc1 | -1.28%
55 | CC[C@H]1COCCN1C(=O)c1cnc(N2CCN(C)CC2)nc1C | -12.4%
56 | COc1cc(O)ccc1CN1CCN(C2CCc3ccccc3C2)CC1 (stereo not given) | -1.33%
57 | CCC(NC(=O)CCCN1CCCCC1)c1cn2cccnc2n1 (stereo not given) | 8.09%
58 | Cc1cc(N2CCCN(C(=O)CSCC3CC3)CC2)ccn1 | -1.9%
59 | Cc1cc(C(=O)N2CCC(n3nc(C)cc3C)C2)c2ccc(F)cc2n1 (stereo not given) | -5.08%
60 | COc1ncccc1CN1CC[C@@]2(O)CCN(C(=O)C3CCC3)C[C@H]2C1 | 9.31%
61 | O=C1CCC2(CCCN(C(=O)c3ccoc3)C2)CN1Cc1ccncc1 (stereo not given) | 3.06%
62 | CN(C)C[C@H]1C[C@H](CO)CN(C(=O)c2cc(S(N)(=O)=O)ccc2F)C1 | 11.9%
63 | COc1ccc(F)c(CNC2CCCc3nc(N(C)C)ncc32)c1 (stereo not given) | 1.81%
64 | O=C(NCc1cnn2cccnc12)C1CC(=O)N(Cc2cccnc2)C1 (stereo not given) | 8.21%
65 | CN(CCC1CCOCC1)[C@@H]1c2ccccc2C2(CCNCC2)[C@H]1O | -3.23%
66 | COc1ccc(OC)c(CNC2CCCc3nc(N(C)C)ncc32)c1 (stereo not given) | -11.2%

Row | Compound | cytotoxicity at 10 µM
67 | c1nc2c(c(NC3COC4(CCCC4)C3)n1)CCNCC2 (stereo not given) | 0.383%
68 | CCc1nc(C)sc1CN1CCc2[nH]nc(-c3ccc(F)c(F)c3)c2C1 | 5.57%
69 | CC(C)NCc1cccnc1N1CCN(c2ccccn2)CC1 | -3.85%
70 | COc1ccccc1N1CCN(Cc2ncc(C)c(OC)c2C)CC1=O | 6.18%
71 | CC(C)c1nccn1C(C)C(=O)N1CCN(S(C)(=O)=O)CC1 (stereo not given) | -4.32%
72 | Cc1nnc(CN(C)CC2(O)CCCN(CCC3CCCCC3)C2=O)o1 (stereo not given) | 17.1%
73 | O=C(C1CC2(CCNCC2)CN1)N1CCN(c2ccccc2)CC1 (stereo not given) | -8.6%
74 | CSc1ccccc1C(=O)N(C)Cc1nncn1C(C)C | 3.92%
75 | O=C(CCc1ccco1)N1CCC(Oc2ccccc2)(C(=O)O)CC1 | 1.46%
76 | Cn1ccc2c(-c3ccc(NCCO)nn3)ccnc21 | -5.56%
77 | Cc1nc2ccccc2n1Cc1cc(C(=O)N(C)C2CCOCC2)no1 | 25.7%
78 | CCN(CC)CCn1ccnc1-c1[nH]cnc1C | -8.88%
79 | CNS(=O)(=O)c1ccsc1C(=O)OC | 7.54%
80 | COCCCN1CC2(CCCN(c3ncc(Cl)cc3F)C2)CCC1=O (stereo not given) | -13.1%
81 | Cc1ccc(CN2CCN(C(=O)c3ccccc3O)C(C)C2=O)cc1 (stereo not given) | 6.31%
82 | CCCn1cc(S(=O)(=O)N[C@H]2CN(CC(N)=O)C[C@@H]2C2CC2)cn1 | -11.7%
83 | CNC(=O)COc1cccc(CNC(=O)c2c(C)noc2C(C)C)c1 | -2.8%
84 | O=C(Cc1cccc(F)c1)NCCNc1ncccn1 | -6.71%
85 | Cc1nc(C)n(CC2CN(Cc3cccc4ccccc34)CCO2)n1 (stereo not given) | -2.64%
86 | Cc1noc(C)c1CCC(=O)N1CCCC(n2cccn2)C1 (stereo not given) | -7.81%
87 | Cn1cccc1C1CCCCCN1C(=O)c1ccc(NC2CC2)nc1 (stereo not given) | -9.24%
88 | CCNc1cc2c(nn1)CCN(C(=O)c1cccc(CSC)c1)C2 | -12.7%

Row | Compound | cytotoxicity at 10 µM
89 | CN(Cc1noc(C2CC2)n1)C1CCN(CCn2cc(C#N)cn2)C1 (stereo not given) | -9.1%
90 | Cc1nn(C)c(Cl)c1C1CCCN1C(=O)c1cccn1C (stereo not given) | -5.53%
91 | CC(=O)Nc1nc(C(=O)N2CCCC2Cn2cccn2)cs1 (stereo not given) | -5.42%
92 | Cc1cccc(C(=O)N(C)C2CCN(c3ccccn3)CC2)c1C | 1.84%
93 | Cc1noc(CN2CCN(C(=O)c3ccccn3)CC2)n1 | 1.35%
94 | CCOCCCn1c(NC(=O)c2ccc(C)nc2)nc2ccccc21 | -6.95%
95 | Cc1nn(C)c(C)c1C1COCCN1C(=O)c1ccccc1 (stereo not given) | -10.2%
96 | CN(CC(=O)N(C)C1CCCCC1)C1CCc2ccccc21 (stereo not given) | -7.44%
97 | Cc1nccn1CCCC(=O)N1CCC(Nc2cccnn2)CC1 | -17.3%
98 | CCCc1nnsc1C(=O)N1CCN(CC(O)C2CC2)CC1 (stereo not given) | -7.78%
99 | c1ccc(N2CC[C@H](OCC3CC3)[C@@H]2Cc2cccnc2)nc1 | 7.53%
100 | CNC(=O)[C@H]1C[C@@H]2CN(C(=O)c3ccccn3)C[C@@H]2N1S(C)(=O)=O | -1.37%
101 | CS(=O)(=O)NCc1cc(=O)n2c(n1)CN(CC1CC1)CCC2 | -104%
102 | Cc1ccsc1CN1CC[C@H]2OCC[C@@]2(C(=O)N2CCCO2)C1 | -4%
103 | O=C1CO[C@@H]2CN(CC3CCOCC3)C[C@H]2N1CC1CC1 | 1.57%
104 | Cc1nc(CN2CCO[C@@H]3CN(Cc4cccs4)C[C@@H]3C2)cs1 | 6.11%
105 | CCN1Cc2ccccc2CC2(CCN(CC(=O)O)CC2)C1=O | -4.87%
106 | COCCN1CCc2ncnc(OC(C)C)c2CC1 | 8.26%
107 | Cc1occc1C(=O)N1CCC2(CCCN(c3ncc(F)cn3)C2)C1 (stereo not given) | -102%
108 | COCC1CC2(CCN(Cc3cnn(C)c3)CC2)CN1C(C)C (stereo not given) | 2.91%
109 | CC(C)N1[C@H](Cn2cncn2)C[C@@H]2CN(Cc3nccn3C)CC[C@@H]21 | -106%
110 | CC(C)CS(=O)(=O)N1C[C@@H]2C[C@H](C(=O)N(C)C)[C@H](C1)O2 | 8.66%
